Data on 44 compounds can be found in PubChem BioAssay AID624175 (Southern Research Specialized Biocontainment Screening …, 2012).

This assay deals with Leucine aminopeptidase (Plasmodium falciparum (isolate 3D7)) (UniProt Q8IL11). The experiment in a line: PFM17LAP inhibitors, dose response, selectivity assay for PFM18AAP inhibitor project, biochemical, QFRET, H-Leu-NHMec substrate, set 3 (AID 624175). Particulars: recombinant PfM17LAP, H-Leu-NHMec fluorogenic cleavage. An outline of the steps:
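test system = recombinant PfM17LAP enzyme | compound dosing = 10-point twofold dilution series, 100 down to 0.2 µM, 2% DMSO | timing = enzyme reaction of 90 min at room temperature | measured by = fluorescence of released NHMec, excitation 370 nm, emission 460 nm | evaluation = % inhibition and fitted IC50 | repeats = triplicate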

pIC50: −log10 of the molar value. Active and inactive are the calls of the source.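 How the source made its calls: active means inhibition of 30% or more at any tested concentration; inactive means the rest.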

Broadly, the pIC50 is the negative decadic logarithm of the IC50, by convention in mol/L.

Chain of Leucine aminopeptidase (Plasmodium falciparum (isolate 3D7)) (Q8IL11 whole entry, looked up): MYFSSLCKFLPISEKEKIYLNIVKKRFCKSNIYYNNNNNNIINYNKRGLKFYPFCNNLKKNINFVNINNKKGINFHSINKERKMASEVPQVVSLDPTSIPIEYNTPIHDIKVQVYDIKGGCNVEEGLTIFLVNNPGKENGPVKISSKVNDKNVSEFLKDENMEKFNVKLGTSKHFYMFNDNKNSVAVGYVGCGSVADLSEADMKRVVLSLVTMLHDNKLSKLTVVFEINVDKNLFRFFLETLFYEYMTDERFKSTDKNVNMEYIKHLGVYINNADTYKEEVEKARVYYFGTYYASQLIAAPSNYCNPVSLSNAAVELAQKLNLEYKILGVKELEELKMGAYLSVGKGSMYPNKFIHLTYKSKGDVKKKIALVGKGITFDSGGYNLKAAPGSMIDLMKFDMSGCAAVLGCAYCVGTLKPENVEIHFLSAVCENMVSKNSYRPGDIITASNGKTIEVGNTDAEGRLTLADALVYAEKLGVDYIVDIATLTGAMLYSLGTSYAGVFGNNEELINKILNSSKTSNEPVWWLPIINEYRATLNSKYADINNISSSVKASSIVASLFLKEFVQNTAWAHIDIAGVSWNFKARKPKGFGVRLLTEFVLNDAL

As to `CN(CCc1ccc(O)c(O)c1)c1ccnc2c(F)cccc12`, the pIC50 is 4.46.

Turning to `COc1cc(Br)c(CCNc2ccnc3ccccc23)cc1OC`, the inhibition entry (at 100 µM (top of the series)) was “inactive”.

As to `CCOc1ccc2nccc(NCCc3ccc(OC)c(OC)c3)c2c1`, the inhibition entry (at 100 µM (top of the series)) is “inactive”. `Clc1c2c(nc3ccccc13)CCCC2`: the inhibition entry (at 100 µM (top of the series)) is “inactive”.

In the case of `CC(Cc1ccc(O)c(O)c1)Nc1ccnc2ccccc12` (centres undefined), the pIC50 is 4.12.

For `CC(C)(CNc1ccnc2ccccc12)c1ccc(O)c(O)c1`, the pIC50 was 3.99.

As to `COc1ccc(CCNc2cc(C)nc3ccccc23)cc1OC`, the inhibition result (at 100 µM (top of the series)) was “inactive”.

Consider `COc1ccc(CCCN(C)c2c3ccccc3nc3ccccc23)cc1OC`, for which, where the note is “at 100 µM (top of the series)”, the inhibition result is “inactive”. As for `COc1ccc(CCNC(=O)c2cc(C)ccc2N)cc1OC`, the inhibition entry (at 100 µM (top of the series)) was “inactive”. For the compound `COc1ccc(CCN(C)c2cc(C)nc3ccccc23)cc1OC`, under “at 100 µM (top of the series)”, the inhibition entry was “inactive”. On the same count and under the same terms, to `COc1cc(Br)c(CCNc2c3c(nc4ccccc24)CCCC3)cc1OC` belongs “inactive”.

For the compound `Cc1cccc2c(N(C)CCc3ccc(O)c(O)c3)ccnc12`, the pIC50 was 4.26. As for `COc1ccc(CCN(C)c2c3ccccc3nc3ccccc23)cc1OC`, the inhibition entry (at 100 µM (top of the series)) is “inactive”. In the case of `COc1ccc(CCNc2c3c(nc4ccc(C)cc24)CCCC3)cc1OC`, the inhibition result (at 100 µM (top of the series)) was “inactive”. On the same count and under the same terms, with `COc1ccc(CCNc2ccnc3c(F)cccc23)cc1OC` the entry was “inactive”.

For `Oc1ccc(CCCNc2c3c(nc4ccccc24)CCCC3)cc1O`, the pIC50 is 4.25. Consider `CCOc1ccc2nccc(N(C)CCc3ccc(OC)c(OC)c3)c2c1`, for which, where the note is “at 100 µM (top of the series)”, the inhibition result was “inactive”.

Turning to `COc1ccc(CCCNc2c3c(nc4ccccc24)CCCC3)cc1OC`, the inhibition entry (at 100 µM (top of the series)) is “inactive”. Same read-out and setting: with `COc1ccc(CCNc2ccnc3cc(Cl)ccc23)cc1OC` the entry was “inactive”.

With `Oc1ccc(CCNc2ccnc3cc(Cl)ccc23)cc1O`, the pIC50 was 4.13.

Turning to `Oc1ccc(C2CCN(c3ccnc4ccccc34)C2)cc1O` (centres undefined), the pIC50 was 4.52. As to `CN(CCc1ccc(O)c(O)c1)c1ncnc2ccccc12`, the pIC50 is 4.52. Consider `Oc1ccc(C2CCN(c3ccnc4ccccc34)CC2)cc1O`, for which the pIC50 was 4.42.

In the case of `Nc1c2ccccc2nc2ccccc12`, the inhibition entry (at 100 µM (top of the series)) was “inactive”. In the case of `CN(CCCc1ccc(O)c(O)c1)c1c2ccccc2nc2ccccc12`, where the note is “at 100 µM (top of the series)”, the inhibition entry was “inactive”. The same measure, in the same setting: to `COc1ccc(C2CCN(c3ccnc4ccccc34)CC2)cc1OC` belongs “inactive”; to `CCN(CCc1ccc(OC)c(OC)c1)c1c2ccccc2nc2ccccc12`, “inactive”. Regarding `Cc1cc(N(C)CCc2ccc(O)c(O)c2)c2ccccc2n1`, the pIC50 was 4.32. Consider `COc1ccc(CCN(C)c2ccnc3cc(Cl)ccc23)cc1OC`, for which, where the note is “at 100 µM (top of the series)”, the inhibition result was “inactive”. Same read-out and setting: with `COc1ccc(C2CCN(c3ccnc4ccccc34)C2)cc1OC` (centres undefined) the entry was “inactive”; with `COc1ccc(CCNc2ncnc3ccccc23)cc1OC`, “inactive”. For the compound `CN(CCc1ccc(O)c(O)c1)c1c2ccccc2nc2ccccc12`, the inhibition result (at 100 µM (top of the series)) is “inactive”. Still for that read-out and setting: with `COc1ccc(CCN(C)c2ccnc3c(F)cccc23)cc1OC` the entry was “inactive”; with `COc1ccc(CCN(C)c2ncnc3ccccc23)cc1OC`, “inactive”. Still for that read-out and setting: to `COc1ccc(CCNc2ccnc3c(C)cccc23)cc1OC` belongs “inactive”. On to `Oc1ccc(CCNc2ccnc3c(F)cccc23)cc1O`, for which the pIC50 was 4.45. Consider `Oc1cccc(CCNc2ccnc3ccccc23)c1O`, for which the pIC50 is 4.45. As to `CCN(CC)Cc1cc(Nc2ccnc3cc(Cl)ccc23)ccc1O`, where the note is “at 50 µM (top of the series)”, the inhibition entry is “inactive”. On to `CN(CCCc1ccc(O)c(O)c1)c1ccnc2ccccc12`, for which the pIC50 was 4.24.

With `Oc1ccc(C2CCCN(c3ccnc4ccccc34)C2)cc1O` (centres undefined), the pIC50 was 4.27.

Take `CN(CCc1ccc(O)c(O)c1)c1ccnc2cc(Cl)ccc12`: the pIC50 was 4.36. As to `COc1ccc(CCN(C)c2ccnc3c(C)cccc23)cc1OC`, the inhibition result (at 100 µM (top of the series)) was “inactive”.

For `COc1cc(Br)c(CCNc2c3ccccc3nc3ccccc23)cc1OC`, for the setting “at 100 µM (top of the series)”, the inhibition result was “inactive”.

With `Cc1cccc2c(NCCc3ccc(O)c(O)c3)ccnc12`, the pIC50 is 4.19.
